NPY-Y2 PAM-ag: human NPY-Y2 potentiation or agonism, primary screen | cells expressing NPY-Y2, potentiator/agonist read-out | 0.45% of 220,000 active | P49146 | activation, % at 3.6 µM | AID 1359; in the data active means activation above about 27%;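 further: cells stimulated with NPY near EC25 plus isoproterenol at EC100; 0% = vehicle plus submaximal agonist and 100% = vehicle plus saturating agonist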
Target sequence (P49146 whole entry, looked up): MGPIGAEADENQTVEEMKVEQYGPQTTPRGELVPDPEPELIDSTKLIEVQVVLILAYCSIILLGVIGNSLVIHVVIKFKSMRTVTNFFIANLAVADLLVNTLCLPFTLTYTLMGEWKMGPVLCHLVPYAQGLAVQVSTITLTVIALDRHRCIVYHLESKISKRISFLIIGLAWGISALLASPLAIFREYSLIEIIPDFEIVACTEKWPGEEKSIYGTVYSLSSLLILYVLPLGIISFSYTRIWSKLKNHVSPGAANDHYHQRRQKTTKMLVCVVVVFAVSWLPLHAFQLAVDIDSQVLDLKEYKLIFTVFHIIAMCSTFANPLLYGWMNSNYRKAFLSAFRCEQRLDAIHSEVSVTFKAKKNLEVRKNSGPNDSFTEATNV
S1P4 antag: blocks the human S1P4 receptor; O95977; 0.26% of 220,000 active; S1P4-expressing cells, antagonist mode, reporter read-out; AID 1510; inhibition, % at 4.98 µM; in the data active means inhibition above about 29%;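 further: 0% = wells stimulated with agonist and 100% = vehicle wells without agonist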
NPY-Y1 PAM-ag: potentiates or activates human NPY-Y1 receptor. P25929. NPY-Y1 expressing cells, potentiator/agonist activation. activation, % at 3.6 µM. 0.37% of 220,000 active; in the data active means activation above about 33%, passing the limit was not always enough;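 further: cells stimulated with NPY at EC10 then isoproterenol at EC100; 0% = low agonist plus stimulus and 100% = saturating agonist plus stimulus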
NPY Y1 blocker: NPY-Y1 (human) receptor antagonism. AID 1040. 1% of 200,000 active. P25929. HEK293-CNG Y1 cells, membrane potential fluorescence; NPY at EC95, then isoproterenol. inhibition, % at 3.6 µM;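 active means inhibition above the campaign mean inhibition of all tested compounds plus 3 SD, cut at about 20% in these data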;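 further: 0% = DMSO wells given NPY plus isoproterenol and 100% = isoproterenol alone without NPY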
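Material: HEK293 cells with Y1 receptor plus CNG channel; times: compound incubation 1 h at room temperature, readout 45 min post-stimulation; signal: fluorescence, membrane potential probe; read-out basis: fluorescence ratio normalized to % inhibition between controls; benchmarks: full-block control isoproterenol-only wells, zero-block control NPY plus isoproterenol wells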
S1P4 ag: human S1P4 receptor agonism | S1P4-expressing cell line, agonist reporter assay | AID 1509 | activation, % at 4.98 µM | O95977 | 0.35% of 220,000 active; in the data active means activation above about 11%;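 further: 0% = DMSO vehicle and 100% = reference agonist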
NPY-Y2 antag: antagonists of human neuropeptide Y receptor Y2; NPY-Y2 expressing cells, antagonist mode; 0.99% of 140,000 active; inhibition, % at 2.7 µM; P49146; in the data active means inhibition above about 17%;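 further: 0% = vehicle with agonist challenge and 100% = reference antagonist with challenge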
NPY-Y1 pot conf: human NPY-Y1 potentiation or agonism, confirmation; activation, % at 3.6 µM; shares compounds with NPY-Y1 PAM-ag; cell-based NPY-Y1 potentiator/agonist assay; 20% of 280 active; in the data active means activation above about 45%;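 further: cells challenged with NPY at its EC10 plus isoproterenol stimulus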
NPY-Y2 counter: NPY-Y2 potentiation or agonism as NPY-Y1 counter-screen; shares compounds with NPY-Y1 PAM-ag; HEK293-CNG cells, membrane-potential fluorescence (FLIPR), 1536-well; activation, % at 3.6 µM; 20% of 280 active; AID 1649; in the data active means activation above about 33%
NPY-Y1 ag: activates human NPY-Y1, counter-screen for NPY-Y1 potentiators; shares compounds with NPY-Y1 PAM-ag; HEK293 Y1-CNGC, membrane potential fluorescence, agonist mode; activation, % at 3.6 µM; 50% of 280 active; AID 1697;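 active means percent activation above the mean of DMSO-only control wells plus 3 SD of those wells, cut at about 18% in these data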;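 further: cells challenged with isoproterenol plus Ro 20-1724 with no NPY in test wells; Y1 agonism lowers isoproterenol-driven cAMP and reduces probe fluorescence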
NPY-Y2 agonist: activates human NPY-Y2, counter-screen for NPY-Y1 hits. HEK293 Y2-CNGC, membrane potential fluorescence, agonist mode. AID 1698. activation, % at 3.6 µM. 67% of 280 active. shares compounds with NPY-Y1 PAM-ag;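 active means activation above the solvent-only control wells' mean plus 3 SD, cut at about 11% in these data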;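 further: 0% = DMSO with isoproterenol and 100% = 40 nM NPY maximal response; agonism lowers cAMP so well fluorescence drops in active wells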
CNGC counter: blocks cyclic nucleotide gated channel in NPY-Y1 counter-screen; shares compounds with NPY-Y1 PAM-ag; HEK293-CNG parental, isoproterenol cAMP, membrane potential fluorescence; inhibition, % at 3.6 µM; 42% of 280 active; AID 1704;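 active means inhibition above the mean of stimulated solvent-only control wells plus 3 SD, cut at about 22% in these data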;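 further: 0% = isoproterenol-stimulated DMSO wells and 100% = unstimulated DMSO wells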
Numbers without * were called inactive; . = no result given. Most compounds without a hit are left out; they make up all but 2.4% or so of the library.

SMILES	NPY-Y2 PAM-ag	S1P4 antag	NPY-Y1 PAM-ag	NPY Y1 blocker	S1P4 ag	NPY-Y2 antag	NPY-Y1 pot conf	NPY-Y2 counter	NPY-Y1 ag	NPY-Y2 agonist	CNGC counter
CCCC(=O)NC(=S)Nc1c(C)cc(Br)cc1C	-6	-9	5	3	0	0	.	.	.	.	.
CCOC(=O)C1=NOC(C(=O)NN(C)c2ncc(C(F)(F)F)cc2Cl)C1 (centres undefined)	7	5	3	-1	-1	.	.	.	.	.	.
O=C1c2ccccc2C(=O)c2c([N+](=O)[O-])ccc(O)c21	-1	10	52*	.	0	.	41	43*	29*	33*	36*
O=c1[nH]c(Cc2cccs2)nc2scc(-c3ccc(Cl)cc3)c12	26	-2	66*	.	1	.	30	23	36*	33*	44*
C=CCc1ccc(O)c(-c2cc(CC=C)ccc2O)c1	15	4	33*	-8	-1	.	22	11	12	16*	21
COC(=O)C1C(=O)C2=C(CC1C)Nc1ccccc1NC2c1cccs1 (centres undefined)	2	6	-5	-2	0	.	.	.	.	.	.
NS(=O)(=O)c1cc(C(=O)NCCc2ccccn2)ccc1Cl	-2	-19	96*	.	1	.	6	-1	-5	-4	3
O=C(CCC1CC(=O)Nc2ccccc21)NCc1ccc(F)cc1 (centres undefined)	-26	-5	68*	4	0	-2	0	-2	-1	-5	1
O=[N+]([O-])c1cc(S(=O)(=O)N2CCCCCC2)ccc1Cl	31	86*	41*	-2	-5	.	16	22	16	22*	56*
CC(C)(C)Nc1nc(Cl)nc(N(C#N)CN2C(=O)c3ccccc3S2(=O)=O)n1	9	13	65*	-2	0	.	46*	28	39*	29*	22*
Cc1cc(-c2c(C(=O)N3CCOCC3)c(C)nn2-c2ccccc2)no1	2	-3	-3	.	0	.	.	.	.	.	.
Nc1nc(Cl)cc(N2CCC(c3cc(-c4ccc(Cl)cc4)n[nH]3)CC2)n1	33	-13	55*	-5	-4	-2	15	15	1	15*	6
CCOC(=O)c1c(N2C(=O)C3C4C=CC(C4)C3C2=O)sc2c1CCC(C)C2 (centres undefined)	18	-7	6	2	0	-1	.	.	.	.	.
Cc1ccc(NCc2n[nH]c(=S)n2Cc2ccccc2)cc1Cl	21	-12	45*	-4	-2	.	12	8	16	7	10
CCc1ccc(NC(=O)C(C)OC(=O)c2ccc(NS(=O)(=O)c3ccc(C)c([N+](=O)[O-])c3)cc2)cc1 (centres undefined)	19	-9	42*	-12	0	-3	24	10	16	12*	23*
CCOc1ccc(Nc2nc(Nc3ccc(O)cc3)nc(C)c2[N+](=O)[O-])cc1	25	-5	40*	-9	-1	.	27	23	5	16*	20
CCN(CC)C(=O)c1ccccc1NS(C)(=O)=O	4	-7	37*	1	-2	.	-6	-4	-4	5	-5
CCOC(=O)N1CCC(Nc2c(NCCCN3CCN(C4CCCCC4)CC3)c(=O)c2=O)CC1	5	-3	10	-3	1	.	.	.	.	.	.
COc1ccc(N2CCN(/C(=N\S(=O)(=O)c3ccccc3)Nc3nc(C)cc(C)n3)CC2)cc1	-15	-26	-20	3	0	3	.	.	.	.	.
Cc1ccc(S(=O)(=O)Nc2nc3ccccc3nc2Nc2cccc(S(=O)(=O)N3CCCC3)c2)cc1	18	-2	45*	-14	0	.	74*	71*	67*	65*	44*
CCn1c(CC(=O)Nc2ccccc2)nnc1SCc1nc2ccccc2c(=O)[nH]1	2	-12	13	.	0	.	.	.	.	.	.
O=C(Nc1ccccc1)OCc1cnc(Cl)s1	-8	-2	-28	-4	-1	.	.	.	.	.	.
Cc1cccc(C)c1Nc1c(-c2ccccn2)nc2ccccn12	27	13	46*	-7	0	.	48*	34*	39*	41*	31*
C(=N\n1cnnc1)/c1ccc2c(c1)OCCO2	18	-1	19	0	-1	4	.	.	.	.	.
Clc1ccccc1CN(Cc1ccccc1)C(c1cccs1)c1nnnn1C1CCCC1 (centres undefined)	-3	-7	-42	2	-1	5	.	.	.	.	.
SMILES	NPY-Y2 PAM-ag	S1P4 antag	NPY-Y1 PAM-ag	NPY Y1 blocker	S1P4 ag	NPY-Y2 antag	NPY-Y1 pot conf	NPY-Y2 counter	NPY-Y1 ag	NPY-Y2 agonist	CNGC counter
N/C(=N\OC(=O)/C=C/c1ccccc1)c1ccccc1	-8	1	105*	6	-1	9	-13	-11	-3	-4	-7
COCCN1Cc2cccc(C(=O)Nc3cc(C)cc(C)c3)c2C1=O	5	-3	-1	5	1	1	.	.	.	.	.
CCN1C(=O)/C(=C/C=C2\N(CC)c3cc(S(=O)(=O)N(C)C)ccc3N2c2ccccc2)SC1=S	18	-7	50*	.	2	.	57*	52*	51*	63*	39*
CC(OC(=O)c1ccc(NS(=O)(=O)c2ccc3[nH]c(=O)[nH]c3c2)cc1)C(=O)Nc1ccc(Cl)cc1 (centres undefined)	-23	0	67*	3	-1	.	-2	-3	-4	2	-3
NC(C(=O)O)C(c1ccccc1)C(F)F (centres undefined)	-14	6	0	.	0	.	.	.	.	.	.
CC1CCN(c2ncnc3ccccc23)CC1	-6	-30	40*	-6	3	3	-18	-5	-23	-10	-3
CCN1CCC(NC(=O)Nc2cccc(C(F)(F)F)c2)CC1	0	2	36*	-1	-1	.	2	2	-2	-4	7
CCN(CC)S(=O)(=O)c1cccc(NC(=O)COC(=O)C2CC3C=CC2C3)c1 (centres undefined)	-5	4	0	-4	1	.	.	.	.	.	.
N#CC(C#N)=NNc1ccc([N+](=O)[O-])cc1	33	6	51*	.	0	.	40	32	37*	36*	32*
FC(F)(F)Oc1ccc(NC(=S)Nc2ccccc2N2CCOCC2)cc1	9	-7	-8	.	-1	.	.	.	.	.	.
COc1ccc(CC2(CO)CCN(Cc3cnn(-c4ccccc4OC)c3)CC2)cc1	-26	2	-27	5	1	.	.	.	.	.	.
